Laboratory results: ChEMBL document CHEMBL1122917, “Vinblastin-23-oyl amino acid derivatives: chemistry, physicochemical data, toxicity, and antitumor activities against P388 and L1210 leukemias” (J Med Chem, 1985)

Key:
Assay type in all cases: functional
[1] = tested on: Mus musculus; assay: Number of survivors on 60th day at dose 15 mg/kg/day in 10 mice implanted with P388 leukemia cell line; 0/10
[2] = tested on: Mus musculus; assay: Number of survivors on 60th day at dose 20 mg/kg/day in 10 mice implanted with P388 leukemia cell line; 0/10
[3] = tested on: Mus musculus; assay: Percent increase in life span at dose 15 mg/kg/day in 10 mice implanted with P388 leukemia cell line
Procedure, shortened: (§1)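 Female DBA2 mice inoculated iv on day 0 with 10^4 P388 cells; single iv treatment on day 1 with drug as sulfate salt in physiological saline. Survival followed; %ILS from all deaths and survivors as (T/C × 100) − 100, maximal MST 30 days; survivors counted on days 30 and 60. Most experiments confirmed three times.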

[4] = tested on: Mus musculus; assay: Percent increase in life span at dose 20 mg/kg/day in 10 mice implanted with P388 leukemia cell line; procedure, shortened: as §1
[5] = tested on: Mus musculus; assay: Number of survivors on 60th day at dose 50 mg/kg/day in 10 mice implanted with P388 leukemia cell line; 0/10
[6] = tested on: Mus musculus; assay: Percent increase in life span at dose 30 mg/kg/day in 10 mice implanted with P388 leukemia cell line; procedure, shortened: as §1
[7] = tested on: Mus musculus; assay: Percent increase in life span at dose 40 mg/kg/day in 10 mice implanted with P388 leukemia cell line; procedure, shortened: as §1
[8] = tested on: Mus musculus; assay: Percent increase in life span at dose 5 mg/kg/day in 10 mice implanted with P388 leukemia cell line; procedure, shortened: as §1
[9] = tested on: Mus musculus; assay: Number of survivors on 60th day at dose 30 mg/kg/day in 10 mice implanted with P388 leukemia cell line; 0/10
[10] = tested on: Mus musculus; assay: Number of survivors on 60th day at dose 40 mg/kg/day in 10 mice implanted with P388 leukemia cell line; 0/10
[11] = tested on: Mus musculus; assay: Number of survivors on 60th day at dose 5 mg/kg/day in 10 mice implanted with P388 leukemia cell line; 0/10
[12] = tested on: Mus musculus; assay: Number of survivors on 30th day at dose 20 mg/kg/day in 10 mice implanted with P388 leukemia cell line; 0/10
[13] = tested on: Mus musculus; assay: Number of survivors on 30th day at dose 30 mg/kg/day in 10 mice implanted with P388 leukemia cell line; 0/10
[14] = tested on: Mus musculus; assay: Number of survivors on 30th day at dose 40 mg/kg/day in 10 mice implanted with P388 leukemia cell line; 0/10
[15] = tested on: Mus musculus; assay: Number of survivors on 30th day at dose 5 mg/kg/day in 10 mice implanted with P388 leukemia cell line; 0/10
[16] = tested on: Mus musculus; assay: Number of survivors on 30th day at dose 50 mg/kg/day in 10 mice implanted with P388 leukemia cell line; 0/10
[17] = tested on: Mus musculus; assay: Number of survivors on 30th day at dose 15 mg/kg/day in 10 mice implanted with P388 leukemia cell line; 0/10
[18] = tested on: Mus musculus; assay: Percent increase in life span at dose 50 mg/kg/day in 10 mice implanted with P388 leukemia cell line; procedure, shortened: as §1
[19] = tested on: Mus musculus; assay: Number of survivors on 60th day at dose 60 mg/kg/day in 10 mice implanted with P388 leukemia cell line; 0/10; procedure, shortened: as §1
[20] = tested on: Mus musculus; assay: Percent increase in life span at dose 80 mg/kg/day in 10 mice implanted with P388 leukemia cell line; procedure, shortened: as §1
[21] = tested on: Mus musculus; assay: Number of survivors on 60th day at dose 80 mg/kg/day in 8 mice implanted with P388 leukemia cell line; 0/8
[22] = tested on: Mus musculus; assay: Percent increase in life span at dose 60 mg/kg/day in 10 mice implanted with P388 leukemia cell line; procedure, shortened: as §1
[23] = tested on: Mus musculus; assay: Number of survivors on 30th day at dose 80 mg/kg/day in 8 mice implanted with P388 leukemia cell line; 0/8
[24] = tested on: Mus musculus; assay: Number of survivors on 30th day at dose 60 mg/kg/day in 10 mice implanted with P388 leukemia cell line; 0/10
[25] = tested on: Mus musculus; assay: Number of survivors on 60th day at dose 55 mg/kg/day in 10 mice implanted with P388 leukemia cell line; 0/10
[26] = tested on: Mus musculus; assay: Percent increase in life span at dose 70 mg/kg/day in 10 mice implanted with P388 leukemia cell line; procedure, shortened: as §1
[27] = tested on: Mus musculus; assay: Percent increase in life span at dose 55 mg/kg/day in 10 mice implanted with P388 leukemia cell line; procedure, shortened: as §1
[28] = tested on: Mus musculus; assay: Number of survivors on 60th day at dose 80 mg/kg/day in 10 mice implanted with P388 leukemia cell line; 0/10
[29] = tested on: Mus musculus; assay: Percent increase in life span at dose 65 mg/kg/day in 10 mice implanted with P388 leukemia cell line; procedure, shortened: as §1
[30] = tested on: Mus musculus; assay: Number of survivors on 60th day at dose 65 mg/kg/day in 10 mice implanted with P388 leukemia cell line; 0/10
[31] = tested on: Mus musculus; assay: Number of survivors on 60th day at dose 70 mg/kg/day in 10 mice implanted with P388 leukemia cell line; 0/10
[32] = tested on: Mus musculus; assay: Number of survivors on 30th day at dose 55 mg/kg/day in 10 mice implanted with P388 leukemia cell line; 0/10
[33] = tested on: Mus musculus; assay: Number of survivors on 30th day at dose 70 mg/kg/day in 10 mice implanted with P388 leukemia cell line; 0/10
[34] = tested on: Mus musculus; assay: Number of survivors on 30th day at dose 80 mg/kg/day in 10 mice implanted with P388 leukemia cell line; 0/10
[35] = tested on: Mus musculus; assay: Number of survivors on 30th day at dose 65 mg/kg/day in 10 mice implanted with P388 leukemia cell line; 0/10

## CC[C@]1(O)C[C@@H]2C[N@](CCc3c([nH]c4ccccc34)[C@@](C(=O)OC)(c3cc4c(cc3OC)N(C)[C@@]3(C)[C@@](O)(C(=O)N[C@@H](CC(C)C)C(N)=O)[C@H](O)[C@]5(CC)C=CCN6CC[C@]43[C@@H]65)C2)C1
[1]
  Survivors: 0
[2]
  Survivors: 0
[3]
  ILS at 15 mg/kg/day: 8.7%
[4]
  ILS at 20 mg/kg/day: 1.7%
[5]
  Survivors: 0
[6]
  ILS at 30 mg/kg/day: 1.7%
[7]
  ILS at 40 mg/kg/day: 19%
[8]
  ILS at 5 mg/kg/day: 1.7%
[9]
  Survivors: 0
[10]
  Survivors: 0
[11]
  Survivors: 0
[12]
  Survivors: 0
[13]
  Survivors: 0
[14]
  Survivors: 0
[15]
  Survivors: 0
[16]
  Survivors: 0
[17]
  Survivors: 0
[18]
  ILS at 50 mg/kg/day: 15.5%

## CCCCCCCCOC(=O)[C@H](CC(C)C)NC(=O)[C@@]1(O)[C@H](O)[C@]2(CC)C=CCN3CC[C@@]4(c5cc([C@@]6(C(=O)OC)C[C@H]7C[N@](CCc8c6[nH]c6ccccc86)C[C@](O)(CC)C7)c(OC)cc5N(C)[C@@]14C)[C@@H]32
[19]
  Survivors: 0
[20]
  ILS at 80 mg/kg/day: 9.5%
[7]
  ILS at 40 mg/kg/day: -0.9%
[21]
  Survivors: 0
[22]
  ILS at 60 mg/kg/day: 7.8%
[10]
  Survivors: 0
[14]
  Survivors: 0
[23]
  Survivors: 0
[24]
  Survivors: 0

## CCCCOC(=O)[C@H](CC(C)C)NC(=O)[C@@]1(O)[C@H](O)[C@]2(CC)C=CCN3CC[C@@]4(c5cc([C@@]6(C(=O)OC)C[C@H]7C[N@](CCc8c6[nH]c6ccccc86)C[C@](O)(CC)C7)c(OC)cc5N(C)[C@@]14C)[C@@H]32
[25]
  Survivors: 0
[19]
  Survivors: 0
[26]
  ILS at 70 mg/kg/day: 26.7%
[20]
  ILS at 80 mg/kg/day: 27.6%
[27]
  ILS at 55 mg/kg/day: 23%
[28]
  Survivors: 0
[22]
  ILS at 60 mg/kg/day: 26%
[29]
  ILS at 65 mg/kg/day: 13.8%
[30]
  Survivors: 0
[31]
  Survivors: 0
[32]
  Survivors: 0
[33]
  Survivors: 0
[34]
  Survivors: 0
[24]
  Survivors: 0
[35]
  Survivors: 0
